pIC50: −log10 of the molar value. Converted amounts (≈) assume the structure as drawn.
Columns and labels:
[1] = Solubility in phosphate-buffered saline (PBS) at pH 7.1; type: physicochemical
L1210 [2] = assay: Antiproliferative activity of compound expressed as concentration that inhibits 50% of growth of L1210 leukemic cell suspension from 24 to 48 hr after compound addition.; type: functional, cell-based; conditions: Mus musculus
In short: (§1)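 Cells grown in RPMI 1640 with L-glutamine, 10% defined equine serum, 2% Mopes-Hepes buffer (pH 7.40), penicillin and streptomycin. Tested in log phase (0.5 × 10^5–2 × 10^6 cells/mL), in duplicate. Compound given as 10-µL DMSO stock (one ester in ethanol), with solvent-spiked controls.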

L1210 [3] = assay: Percent viability against L1210 leukemic cells 48 hr after compound addition at 35 uM concentration; type: functional, Mus musculus
In short: (§2)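 Leukemia cells in RPMI 1640 with 10% defined equine serum and Mopes-Hepes buffer (pH 7.40). Compound added from DMSO stock. Viable cells scored by trypan blue exclusion 48 h after compound addition.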

L1210 [4] = assay: Percent viability against L1210 leukemic cells at 0 uM; type: functional, Mus musculus
L1210 [5] = assay: Percent viability against L1210 leukemic cells at 50 uM; type: functional, Mus musculus
L1210 [6] = assay: Percent of control growth in L1210 cells by addition of 5 uM compound as iron(II) chelate (FeCl3); type: functional, Mus musculus; conditions: in the assay text read “iron(III) chelate” for “iron(II) chelate”
In short: (§3)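 In L1210 iron-reversal runs, FeCl3 aqueous stock was premixed 1:1 molar with chelator stock until an intense purple colour developed, then added to the cells. Growth was compared with chelator alone, FeCl3 alone and DMSO alone. Cells were counted electronically and growth read 48 h after ligand addition as % of control ± SE.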

L1210 [7] = assay: Percent of control growth in L1210 cells by addition of 5 uM of iron-free compound; type: functional, Mus musculus; in short: as §3
P388 [8] = assay: Percent viability against P388 leukemic cells 48 hr after compound addition at 25 uM concentration; type: functional, Mus musculus; in short: as §2
[9] = Partition ratio in 1-octanol / phosphate-buffered saline system.; type: physicochemical; conditions: buffer
In short: (§4)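 Compound film was left by evaporating an alcohol solution under nitrogen. 5 mL each of 1-octanol and PBS (pH 7.1) were added, sealed under nitrogen and agitated 3 h at 27 °C. Each layer was measured by absorbance at 247 nm against Beer's plots (1.25–10 or 3.25–50 μM).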

P388 [10] = assay: Antiproliferative activity of compound expressed as concentration that inhibits 50% of growth of P388 leukemic cell suspension from 24 to 48 hr after compound addition; type: functional, cell-based; conditions: Mus musculus; in short: as §1
V79 (Cricetulus griseus) = assay: Tritiated thymidine uptake is estimated after incubation of 120 min with compound(50 uM) and the radiolabel
L1210 [11] = assay: Percent viability against L1210 leukemic cells 48 hr after compound addition at 100 uM concentration; type: functional, Mus musculus; in short: as §2
P388 [12] = assay: Percent viability against P388 leukemic cells 48 hr after compound addition at 100 uM concentration; type: functional, Mus musculus; in short: as §2
L1210 [13] = assay: Percent viability against L1210 leukemic cells at 100 uM; type: functional, Mus musculus
L1210 [14] = assay: Percent viability against L1210 leukemic cells at 200 uM; type: functional, Mus musculus
L1210 [15] = assay: Percent viability against L1210 leukemic cells at 25 uM; type: functional, Mus musculus
L1210 [16] = assay: Percent of control growth in L1210 cells by addition of 25 uM compound as […] chelate (FeCl3); type: functional, Mus musculus; in short: as §3
L1210 [17] = assay: Percent of control growth in L1210 cells by addition of 25 uM of iron-free compound; type: functional, Mus musculus; in short: as §3
[18] = Partition ratio in 1-octanol / phosphate-buffered saline system; type: physicochemical; conditions: buffer; in short: as §4
L1210 [19] = assay: Percent viability against L1210 leukemic cells 48 hr after compound addition at 100 uM; type: functional, Mus musculus; in short: as §2
L1210 [20] = assay: Antiproliferative activity of compound expressed as concentration that inhibits 50% of growth of L1210 leukemic cell suspension from 24 to 48 h after compound addition; type: functional, cell-based; conditions: Mus musculus; in short: as §1
P388 [21] = assay: Percent viability against P388 leukemic cells 48 hr after compound addition at 100 uM; type: functional, Mus musculus; in short: as §2
L1210 [22] = assay: Percent of control growth in L1210 cells by addition of 100 uM compound as […] chelate (FeCl3); type: functional, Mus musculus; in short: as §3
L1210 [23] = assay: Percent of control growth in L1210 cells by addition of 100 uM of iron-free compound; type: functional, Mus musculus; in short: as §3
L1210 [24] = assay: Antiproliferative activity, concentration that inhibits 50% of growth of L1210 leukemic cell suspension from 24 to 48 hr after compound addition.; type: functional, cell-based; conditions: Mus musculus; in short: as §1
P388 [25] = assay: Antiproliferative activity of compound expressed as concentration that inhibits 50% of growth of P388 leukemic cell suspension from 24 to 48 hr after compound addition; ND= Not defined; type: functional, cell-based, Mus musculus; in short: as §1
P388 [26] = assay: Percent viability against P388 leukemic cells 48 hr after compound addition at 100 uM concentration; ND= Not defined; type: functional, cell-based; conditions: Mus musculus; in short: as §2

| solubility [1] [µM] | pIC50 (L1210 [2]) | Ratio [9] | pIC50 (P388 [10]) | Ratio [18] | Compound | Viability (L1210 [4]) [%] | Viability (L1210 [5]) [%] | Viability (L1210 [11]) [%] | Viability (P388 [12]) [%] | Viability (L1210 [13]) [%] | Viability (L1210 [14]) [%] | Viability (L1210 [19]) [%] | Viability (P388 [21]) [%] | further results |
| --- | --- | --- | --- | --- | --- | --- | --- | --- | --- | --- | --- | --- | --- | --- |
| – | 4.07 | – | 4.49 | – | NC(=O)NO [HYDROXYUREA] | – | – | 97 | 96 | – | – | – | – | – |
| 50 (≈ 11.9 µg/mL) | 4.85 | 11.75 | 4.74 | – | COC(=O)C1CSC(c2ccccc2O)=N1 (centres undefined) | 99 | 36 | – | – | 46 | 42 | 87 | 85 | Control of growth (L1210 [22]): 98%; Control of growth (L1210 [23]): 4% |

The remaining lines, values behind:

| Compound | solubility [1] [µM] | pIC50 (L1210 [2]) | Ratio [9] | pIC50 (P388 [10]) | Ratio [18] | Viability (L1210 [4]) [%] | Viability (L1210 [5]) [%] | Viability (L1210 [11]) [%] | Viability (P388 [12]) [%] | Viability (L1210 [13]) [%] | Viability (L1210 [14]) [%] | Viability (L1210 [19]) [%] | Viability (P388 [21]) [%] | further results |
| --- | --- | --- | --- | --- | --- | --- | --- | --- | --- | --- | --- | --- | --- | --- |
| O=C(NCCCCN(CCCCNC(=O)C1CSC(c2ccccc2O)=N1)Cc1ccccc1)C1CSC(c2ccccc2O)=N1 (centres undefined) | 15 (≈ 9.9 µg/mL) | 5.52 | 0.96 | 6.00 | – | 87 | 0 | – | – | – | – | – | – | Viability (L1210 [3]): 6%; Control of growth (L1210 [6]): 21%; Control of growth (L1210 [7]): 22%; Viability (P388 [8]): 15%; Control (V79 (Cricetulus griseus)): 48% |
| CC(=O)N(CCCCNC(=O)C1CSC(c2ccccc2O)=N1)CCCCNC(=O)C1CSC(c2ccccc2O)=N1 (centres undefined) | 10 (≈ 6.12 µg/mL) | 4.68 | – | 4.92 | > 7 | 99 | 100 | 95 | 85 | 40 | 27 | – | – | Viability (L1210 [15]): 92%; Control of growth (L1210 [16]): 68%; Control of growth (L1210 [17]): 29% |
| O=C(O)C1CSC(c2ccccc2O)=N1 (centres undefined) | 75 (≈ 16.7 µg/mL) | – | – | 4.77 | 0.03 | 94 | 81 | – | – | 54 | 42 | 92 | 77 | pIC50 (L1210 [20]): 4.60 |
| CCOC(=N)c1ccccc1O | – | – | – | – | – | – | – | >99 | – | – | – | – | – | pIC50 (L1210 [24]): < 3.70; IC50 (P388 [25]): Not defined; Viability (P388 [26]): Not defined |

From ChEMBL document CHEMBL1124457, “In vitro antiproliferative activity of 4-substituted 2-(2-hydroxyphenyl)thiazolines on murine leukemia cells” (J Med Chem, 1989)
